Assay results from ChEMBL document CHEMBL2331282, “9-[2-(R)-(Phosphonomethoxy)propyl]-2,6-diaminopurine (R)-PMPDAP and its prodrugs: optimized preparation, including identification of by-products formed, and antiviral evaluation in vitro” (Bioorg Med Chem, 2013).
The source made the active and inactive calls.

Tests used:
[1] = tested on: Mammalian orthoreovirus 1; assay: Antiviral activity against Reovirus 1 infected in dog MDCK cells assessed as reduction of virus-induced cytopathogenicity; type: functional, organism-based; conditions: Mammalian orthoreovirus 1, MDCK
[2] = tested on: Respiratory syncytial virus; assay: Antiviral activity against Respiratory syncytial virus infected in human HeLa cells assessed as reduction of virus-induced cytopathogenicity; type: functional, organism-based
Human betaherpesvirus 5 [3] = assay: Antiviral activity against Human cytomegalovirus infected in human HEL cells assessed as reduction of virus-induced cytopathogenicity; type: functional, organism-based; conditions: Human betaherpesvirus 5, HEL
[4] = Cytotoxicity against dog MDCK cells assessed as alteration of cell morphology up to 100 uM by microscopic analysis; type: cell-based, Canis lupus familiaris
Human respirovirus 3 = assay: Antiviral activity against Parainfluenza virus 3 infected in dog MDCK cells assessed as reduction of virus-induced cytopathogenicity; type: functional, organism-based; conditions: Human respirovirus 3, MDCK
[5] = tested on: Human immunodeficiency virus 2; assay: Antiviral activity against Human immunodeficiency virus 2 infected in human CEM cells assessed as reduction of virus-induced cytopathogenicity; type: functional, organism-based; conditions: Human immunodeficiency virus 2, CCRF-CEM
Coxsackievirus B4 [6] = assay: Antiviral activity against Coxsackievirus B4 infected in human HeLa cells assessed as reduction of virus-induced cytopathogenicity; type: functional, organism-based; conditions: Enterovirus B
[7] = Cytotoxicity against human CEM cells assessed as alteration of cell morphology by microscopic analysis; type: cell-based; conditions: CEM cells (CCRF-CEM)
Punta Toro virus [8] = assay: Antiviral activity against Punta Toro virus infected in dog MDCK cells assessed as reduction of virus-induced cytopathogenicity; type: functional, organism-based
Coxsackievirus B4 [9] = assay: Antiviral activity against Coxsackievirus B4 infected in dog MDCK cells assessed as reduction of virus-induced cytopathogenicity; type: functional, organism-based; conditions: Enterovirus B
Human alphaherpesvirus 2 [10] = assay: Antiviral activity against Herpes simplex virus 2 infected in human HEL cells assessed as reduction of virus-induced cytopathogenicity; type: functional, organism-based; conditions: Human alphaherpesvirus 2, HEL
[11] = Cytotoxicity against human HEL cells assessed as alteration of cell morphology up to 100 uM by microscopic analysis; type: cell-based
[12] = tested on: Human immunodeficiency virus 1; assay: Antiviral activity against Human immunodeficiency virus 1 infected in human CEM cells assessed as reduction of virus-induced cytopathogenicity; type: functional, organism-based; conditions: Human immunodeficiency virus 1, CCRF-CEM
Felid alphaherpesvirus 1 [13] = assay: Antiviral activity against Feline herpes virus infected in cat CRFK cells assessed as reduction of virus-induced cytopathogenicity; type: functional, organism-based; conditions: Felid alphaherpesvirus 1, CRFK
[14] = tested on: Vesicular stomatitis virus; assay: Antiviral activity against Vesicular stomatitis virus infected in human HEL cells assessed as reduction of virus-induced cytopathogenicity; type: functional, organism-based
[15] = Cytotoxicity against cat CRFK cells assessed as alteration of cell morphology up to 100 uM by microscopic analysis; type: cell-based, Felis catus
Sindbis virus = assay: Antiviral activity against Sindbis virus infected in dog MDCK cells assessed as reduction of virus-induced cytopathogenicity; type: functional, organism-based
[16] = Cytotoxicity against human HeLa cells assessed as alteration of cell morphology up to 100 uM by microscopic analysis; type: cell-based
Human alphaherpesvirus 1 [17] = assay: Antiviral activity against Herpes simplex virus 1 infected in human HEL cells assessed as reduction of virus-induced cytopathogenicity; type: functional, organism-based; conditions: Human alphaherpesvirus 1, HEL
Feline coronavirus = assay: Antiviral activity against Feline coronavirus infected in cat CRFK cells assessed as reduction of virus-induced cytopathogenicity; type: functional, organism-based; conditions: Alphacoronavirus 1, CRFK
[18] = tested on: Vesicular stomatitis virus; assay: Antiviral activity against Vesicular stomatitis virus infected in human HeLa cells assessed as reduction of virus-induced cytopathogenicity; type: functional, organism-based
MT4 = assay: Cytotoxicity against human MT4 cells assessed as decrease in cell viability after 5 days by CellTiter Glo assay; type: cell-based; conditions: mt4, 120 h
Procedure, shortened: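 MT-4 cells, 2000/well, in RPMI 1640 with 10% FBS plus penicillin/streptomycin; 3-fold serial dilutions, 10 concentrations, final DMSO ≤0.5%; 10 µM puromycin and 0.5% DMSO controls.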

[19] = tested on: Human immunodeficiency virus 1; assay: Antiviral activity against Human immunodeficiency virus 1 3B infected in human MT4 cells assessed as reduction of virus-induced cytopathicity treated post-viral infection measured after 5 days by Cell-Titer Glo assay; type: functional, organism-based; conditions: MT4, 120 h
[20] = tested on: Feline immunodeficiency virus; assay: Antiviral activity against Feline immunodeficiency virus infected in cat CRFK cells assessed as decrease in FIV p24 antigen level treated post-viral infection measured after 6 days by ELISA; type: functional, organism-based; conditions: 144 h
Procedure, shortened: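 CrFK cells (5000/well) pre-seeded 24 h at 37 °C, 5% CO2; washed with PBS containing 50 µg/ml DEAE-dextran, inoculated with 100 CCID50 FIV plus serial compound dilutions; after 2 h washed and overlaid with 5% FCS DMEM plus compound.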

[21] = Cytotoxicity against cat CRFK cells assessed as decrease in cell viability after 3 days by CellTiter 96 Aqueous One solution assay; type: cell-based, Felis catus; conditions: 72 h
Coxsackievirus B4 [22] = assay: Antiviral activity against Coxsackievirus B4 infected in african green monkey Vero cells; type: functional, organism-based; conditions: Enterovirus B
Felid alphaherpesvirus 1 [23] = assay: Antiviral activity against Feline herpes virus at non-toxic concentration; type: functional, organism-based
Human alphaherpesvirus 2 [24] = assay: Antiviral activity against Herpes simplex virus 2 at non-toxic concentration; type: functional, organism-based
Human alphaherpesvirus 1 [25] = assay: Antiviral activity against Herpes simplex virus 1 at non-toxic concentration; type: functional, organism-based
Human alphaherpesvirus 3 [26] = assay: Antiviral activity against TK+ Varicella zoster virus OKA; type: functional; conditions: Human alphaherpesvirus 3, strain Oka vaccine
Human alphaherpesvirus 3 [27] = assay: Antiviral activity against TK- Varicella zoster virus O7-1; type: functional, organism-based; conditions: Human alphaherpesvirus 3, O7-1
Human betaherpesvirus 5 [28] = assay: Antiviral activity against Human cytomegalovirus at non-toxic concentration; type: functional, organism-based
Punta Toro virus [29] = assay: Antiviral activity against Punta Toro virus infected in african green monkey Vero cells; type: functional, organism-based
Vaccinia virus = assay: Antiviral activity against Vaccinia virus at non-toxic concentration; type: functional, organism-based; conditions: Orthopoxvirus vaccinia

C[C@@H](O)CNc1nc(N)c2ncn(C[C@@H](C)O)c2n1
> 100 µg/mL: EC50 [1] | EC50 [2] | EC50 (Human betaherpesvirus 5 [3]) | MCC [4] | EC50 (Human respirovirus 3) | EC50 [5] | EC50 (Coxsackievirus B4 [6]) | MCC [7] | EC50 (Punta Toro virus [8]) | EC50 (Coxsackievirus B4 [9]) | EC50 (Human alphaherpesvirus 2 [10]) | MCC [11] | EC50 [12] | EC50 (Felid alphaherpesvirus 1 [13]) | EC50 [14] | MCC [15] | EC50 (Sindbis virus) | MCC [16] | EC50 (Human alphaherpesvirus 1 [17]) | EC50 (Feline coronavirus) | EC50 [18]

C[C@H](Cn1cnc2c(NCP(=O)(O)O)nc(N)nc21)OCP(=O)(O)O
> 100 µg/mL: EC50 [1] | EC50 [2] | EC50 (Human betaherpesvirus 5 [3]) | MCC [4] | EC50 (Human respirovirus 3) | EC50 [5] | EC50 (Coxsackievirus B4 [6]) | MCC [7] | EC50 (Punta Toro virus [8]) | EC50 (Coxsackievirus B4 [9]) | EC50 (Human alphaherpesvirus 2 [10]) | MCC [11] | EC50 [12] | EC50 (Felid alphaherpesvirus 1 [13]) | EC50 [14] | MCC [15] | EC50 (Sindbis virus) | MCC [16] | EC50 (Human alphaherpesvirus 1 [17]) | EC50 (Feline coronavirus) | EC50 [18]

C[C@H](Cn1cnc2c(N)nc(N)nc21)OCP(=O)(O)O
> 100 µM: CC50 (MT4)
> 500 µM: CC50 [21]
0.94 µM: EC50 [19]
0.12 µM: EC50 [20]

CCOC(=O)[C@H](C)NP(=O)(CO[C@H](C)Cn1cnc2c(N)nc(N)nc21)N[C@@H](C)C(=O)OCC
1.1 µM: EC50 [20]
0.29 µM: EC50 [19]
215 µM: CC50 [21]
> 100 µM: CC50 (MT4)

CCCCCCCCCCCCCCCCOCCCOP(=O)([O-])CO[C@H](C)Cn1cnc2c(N)nc(N)nc21.[Na+]
12 µg/mL: EC50 (Punta Toro virus [29])
0.00058 µM: EC50 [20]
9 µg/mL: EC50 (Coxsackievirus B4 [22])
0.058 µg/mL: EC50 (Human alphaherpesvirus 3 [27])
96 µM: CC50 [21]
0.00224 µM: EC50 [19]
19.8 µM: CC50 (MT4)
inactive: Activity (Felid alphaherpesvirus 1 [23]) | Activity (Human alphaherpesvirus 2 [24]) | Activity (Human alphaherpesvirus 1 [25]) | Activity (Human betaherpesvirus 5 [28]) | Activity (Vaccinia virus)
< 0.032 µg/mL: EC50 (Human alphaherpesvirus 3 [26])

C[C@@H](O)CNc1nc(N)nc2c1ncn2C[C@@H](C)O
> 100 µg/mL: EC50 [1] | EC50 [2] | EC50 (Human betaherpesvirus 5 [3]) | MCC [4] | EC50 (Human respirovirus 3) | EC50 [5] | EC50 (Coxsackievirus B4 [6]) | MCC [7] | EC50 (Punta Toro virus [8]) | EC50 (Coxsackievirus B4 [9]) | EC50 (Human alphaherpesvirus 2 [10]) | MCC [11] | EC50 [12] | EC50 (Felid alphaherpesvirus 1 [13]) | EC50 [14] | MCC [15] | EC50 (Sindbis virus) | MCC [16] | EC50 (Human alphaherpesvirus 1 [17]) | EC50 (Feline coronavirus) | EC50 [18]
